High-throughput results deposited in PubChem by The Scripps Research Institute Molecular Screening Center.
Sampled rows, rich in hits. Any-hit rate of the full collection: about 1.6%.
UHRF1 MBD2 ctr: blocks human UHRF1 binding to methylated DNA; Q96T88; UHRF1 binding to methylated oligo, TR-FRET; inhibition, % at 4.4 µM; 0.75% of 370,000 active; AID 687016; in the data active = inhibition above about 21%;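 also: UHRF1 SRA domain binding a hemimethylated CpG hairpin DNA probe; 0% = median of test compound wells and 100% = reference inhibitor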
MBD2 inh: blocks human MBD2 binding to methylated DNA; inhibition, % at 4.4 µM; 0.31% of 370,000 active; TR-FRET, MBD2 binding to methylated oligonucleotide; AID 686964; in the data active = inhibition above about 13%
LEDGF integ inh: blocks HIV-1 LEDGF/p75-dependent DNA integration. inhibition, % at 3.7 µM. TR-FRET IN-LEDGF/p75 DNA integration, Eu/Cy5. 0.64% of 370,000 active;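 active = inhibition above the screen-wide mean plus 3 SD, cut at about 13% in these data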;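 also: signal is the Cy5 over europium emission ratio at 671 and 618 nm; 0% = plate median of compound wells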
TDP2 inh: blocks human TDP2 phosphodiesterase activity. O95551. 0.34% of 370,000 active. recombinant TDP2, T5PNP hydrolysis, p-nitrophenol absorbance 415 nm. inhibition, % at 12.8 µM;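 active = inhibition above the mean of all tested compounds plus 3 SD, set per campaign, cut at about 25% in these data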;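 also: 0% = DMSO with enzyme and 100% = buffer with substrate but no TDP2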
Target sequence (O95551 whole entry, looked up): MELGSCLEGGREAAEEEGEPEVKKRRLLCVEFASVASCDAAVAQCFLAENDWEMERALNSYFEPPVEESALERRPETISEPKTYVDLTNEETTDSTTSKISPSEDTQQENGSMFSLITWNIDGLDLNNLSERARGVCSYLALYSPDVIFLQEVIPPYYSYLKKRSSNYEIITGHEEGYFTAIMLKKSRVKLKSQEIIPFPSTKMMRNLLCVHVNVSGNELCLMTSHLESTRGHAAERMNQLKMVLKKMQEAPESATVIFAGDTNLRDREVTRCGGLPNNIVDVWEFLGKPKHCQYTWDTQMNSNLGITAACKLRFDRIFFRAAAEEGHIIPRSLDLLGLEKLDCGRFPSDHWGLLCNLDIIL
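Material: recombinant human TDP2; quantity: TDP2 enzyme at 120 nM final; medium: Tris-HCl pH 7.5 with MgCl2; compound: single concentration, 12.8 µM nominal, with 1% DMSO; incubation: 2 h enzyme incubation at 37 °C; signal: epi absorbance; measure: percent inhibition; benchmarks: high control without enzyme, low control DMSO plus TDP2; repeats: singlicate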
IN multimer up: counter-screen for LEDGF/p75 integration inhibitors: HIV-1 integrase multimerization activators; shares compounds with LEDGF integ inh; activation, % at 7.7 µM; 17% of 2,000 active; TR-FRET HIV-1 integrase multimerization, biochemical; in the data active = activation above about 8.9%
TRFRET interf: optically interferes with TR-FRET readout in LEDGF counter-screen. shares compounds with LEDGF integ inh. 2,000 tested, under 10 active. TR-FRET optical interference counterscreen, HIV-1 IN multimerization. inhibition, % at 7.7 µM;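 active = inhibition above the mean over all tested compounds plus 3 SD, which no compound reached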;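 also: 0% = integrase with antibodies and DMSO and 100% = antibodies without integrase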
LEDGF integ conf: LEDGF/p75-dependent HIV-1 integration inhibition, confirmation | inhibition, % at 3.7 µM | 36% of 2,000 active | TR-FRET LEDGF/p75-dependent HIV-1 integration, biochemical | shares compounds with LEDGF integ inh | AID 1053136; in the data active = inhibition above about 14%
* = called active by the depositor; . = no result given; ! = not active in a repeat.

SMILES	UHRF1 MBD2 ctr	MBD2 inh	LEDGF integ inh	TDP2 inh	IN multimer up	TRFRET interf	LEDGF integ conf
CC(C)c1cc(C(C)C)c(S(=O)(=O)NCC(=O)N2CCN(c3ncccn3)CC2)c(C(C)C)c1	-0.4	-3.1	-0.5	-10.1	.	.	.
CCc1cc(=O)oc2cc(C)c(CN3CCCC(C)C3)c(O)c12 (stereo not drawn)	27.1*	12.1	19.2*	-0.2	0.8	-3.8	20.3*
O=C(Nc1ccc(C(=O)O)cc1)/C(=C\c1ccco1)NC(=O)c1ccccc1Cl	6.6	-6.2	17.2*	-1.6	2.2	-10.8	2.0
O=C(O)c1ccc(NC2OC[C@@H](O)[C@H](O)[C@H]2O)cc1 (stereo partly drawn)	52.3*	4.2	18.1*	6.7	0.1	-0.5	-1.6
COP(=O)(OC)C(=NNS(=O)(=O)c1ccc(C)cc1)c1ccccc1	1.9	5.7	26.8*	-0.7	-0.9	4.8	-0.4
C[C@](N)(Cc1ccc(O)c(O)c1)C(=O)O	40.1*	12.2	60.0*	5.4	7.1	-35.8	-4.4
COCCCNC(=O)C[C@H]1C[C@@]2(C(=O)OC)C(=C[C@H](C(C)(C)C)O[C@@H]2C)N(Cc2ccco2)C1=O	-2.2	1.0	-0.5	-1.7	.	.	.
CCCC(=O)N1CCC[C@]2(CC[C@@H](CCC#N)O2)C1	1.0	1.8	-1.3	2.4	.	.	.
CC(=O)Nc1ccc(Sc2ccccc2C(=O)Nc2ccc(F)cc2)cn1	4.0	-3.3	-1.0	12.2	.	.	.
Cc1cc2nc3ccc(N(C)C)cc3nc2cc1N	1.6	-2.2	30.7*	-2.1	15.0*	-75.3	72.5*
Cc1cc(-c2csc(N)n2)c(C)n1Cc1ccco1	0.2	0.3	24.1*	11.7	16.9*	-85.4	80.2*
CC(=O)NS(=O)(=O)c1ccc(NC(=O)/C=C/c2ccco2)cc1	28.5*	2.9	29.6*	3.2	2.7	-13.5	25.9*
N=C1/C(=C/c2ccco2)C(=O)N=C2SC(CC(=O)N3CCCC3)=NN12	13.5	4.5	12.7	0.9	.	.	.
CCOC(=O)N1CCN(C(=O)C[C@H]2C[C@@]3(C(=O)OC)C(=C[C@H](C(C)(C)C)O[C@@H]3C)N(Cc3cccc4ccccc34)C2=O)CC1	-2.2	-2.5	-1.5	6.4	.	.	.
CC(C)C[C@H](NC(=O)C1CCCC1)C(=O)N1CCC[C@H]1C(=O)NCc1ccccc1	-1.8	-0.1	2.8	-7.7	.	.	.
Brc1cnc2nc(SC/C=C/c3ccccc3)[nH]c2c1	0.8	-0.5	37.2*	-2.6	5.8	-29.2	4.0
CCc1ccc(O)c(-c2cc(C(=O)Nc3cccnc3)[nH]n2)c1	-1.1	3.2	15.3*	2.0	-2.5	12.8	-1.1
C[C@H]1COc2cc(Br)ccc2S(=O)(=O)N1Cc1cn(CCC2OCCO2)nn1	2.0	7.7	5.0	-1.3	.	.	.
c1ccc(-n2c(-c3ccncc3)nnc2-c2ccco2)cc1	2.1	-6.3	66.8*	8.6	-2.1	10.8	-4.4
C[C@@H]1O[C@@H](Oc2c(-c3cc(O)c(O)c(O)c3)oc3cc(O)cc(O)c3c2=O)[C@H](O)[C@H](O)[C@H]1O	4.6	-4.3	55.1*	-8.2	53.2*	-188.9	62.9*
COc1ccc(S(=O)(=O)N2CCCc3nc(-c4ccccc4)ccc32)cc1	-0.3	-3.4	2.3	-4.5	.	.	.
O=C(Nc1cc([N+](=O)[O-])ccc1Cl)c1cccnc1	-0.9	4.9	-5.0	2.8	.	.	.
O=S(=O)(Nc1cccc(S(=O)(=O)N2CCCC2)c1)c1ccc(Br)cc1	0.4	-0.1	1.2	-3.6	.	.	.
CC1(C)CC(=O)C=C(Nc2ccccc2NC(=O)c2cc(Cl)ccc2F)C1	2.8	1.1	3.9	-2.0	.	.	.
CCCN=C1CC(C)(C)CC(=O)/C1=C(/O)CCC	2.5	2.0	1.8	1.4	.	.	.
SMILES	UHRF1 MBD2 ctr	MBD2 inh	LEDGF integ inh	TDP2 inh	IN multimer up	TRFRET interf	LEDGF integ conf
CC(C)C1Nc2c(O)cc(Cl)c([N+](=O)[O-])c2C2C=CCC21 (stereo not drawn)	-5.4	-5.5	26.1*	3.1	1.1	-4.0	10.7
O=C(O)C1Nc2c(Cl)cc(Cl)c(Cl)c2C2C=CCC12 (stereo not drawn)	4.7	1.1	4.4	-16.6	.	.	.
C=CS(=O)(=O)N(Cc1ccc(C)cc1)[C@@H](CO)C(=O)OC	0.8	0.1	-5.8	3.8	.	.	.
Cc1ccc(Cn2cc(CN3CC(N4CCN(Cc5ccccc5F)CC4)CS3(=O)=O)nn2)cc1 (stereo not drawn)	9.7	0.7	-4.0	-12.4	.	.	.
Nc1ccc2c(c1)C/C(=C/c1ccco1)C2=O	68.6*	24.5*	49.2*	0.8	18.9*	-95.1	24.7*
Cc1cc2nn(-c3cccc4ccccc34)nc2cc1N	1.9	4.9	0.5	-2.0	.	.	.
COc1ccc(/C=C2\CCc3c2nc2ccccc2c3C(=O)O)cc1OC	1.4	-7.4	14.7*	8.7	-1.2	6.3	22.4*
CCc1ccc(CN2CCC(CO)(CC3CCCCO3)CC2)o1 (stereo not drawn)	0.4	-2.5	13.3*	-17.4	-0.4	2.1	1.1
Cc1ccccc1OCC(=O)OCC(=O)Nc1cc(C(F)(F)F)ccc1N1CCOCC1	-0.7	-9.4	16.9*	2.0	-0.6	3.3	-5.6
O=C(O)CCCC(=O)Nc1ccc(N2CCCC2)cc1	21.0*	-1.8	13.8*	1.7	12.3*	-61.9	13.2
CCN(Cc1ccccc1OC)CC1CCCN(CCc2cccc(OC)c2)C1 (stereo not drawn)	4.4	4.3	-3.8	3.8	.	.	.
COc1ccc(CN2C(=O)COc3ccccc3C2c2nnnn2C2CCCCC2)cc1 (stereo not drawn)	-0.7	0.6	-1.1	4.8	.	.	.
C[C@@H]1O[C@@H](Oc2c(-c3ccc(O)c(O)c3)oc3cc(O)cc(O)c3c2=O)[C@H](O)[C@H](O)[C@H]1O	3.7	-0.3	21.0*!	-8.5	16.1*	-80.9	58.0*
C=CCn1c(COc2ccccc2)nnc1SCC(=O)Nc1ccc(Oc2ccccc2)cc1	2.5	0.8	3.5	-0.3	.	.	.
COc1ccc(/C=N/Nc2nonc2N)cc1OC	-4.5	0.4	4.0	0.4	.	.	.
Cc1ccc(-c2nc3ccc(Cl)cn3c2CC2CCCCC2)cc1	1.5	-2.6	1.1	-0.7	.	.	.
O=C(O)C1Nc2c(O)cccc2C2C=CCC12 (stereo not drawn)	73.7*	37.1*	70.4*	19.6	8.9*	-30.5	77.0*
Cc1cc(=O)[nH]c(SCC(=O)Nc2ccc(Cl)cc2)n1	0.9	0.2	-3.0	3.2	.	.	.
COc1ccc(/C=N/Nc2nc(N)cc(Cl)n2)cc1OC	-3.4	-2.3	28.3*	0.0	2.6	-13.1	-5.3
